Drawing on ChEMBL document CHEMBL4819027, “Design, synthesis and biological evaluation of novel 2-(4-(1H-indazol-6-yl)-1H-pyrazol-1-yl)acetamide derivatives as potent VEGFR-2 inhibitors” (Eur J Med Chem, 2021), this text covers IC50, inhibition and Activity for one compound.

One test deals with HT-29. The experiment in a line: Antiproliferative activity against human HT-29 cells assessed as cell growth inhibition after 72 hrs by MTT assay. The class given is functional, cell-based. The conditions noted are these: HT-29, 72 h. Put shortly:
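Log-phase cells were seeded at 5 × 10³ per well and attached 24 h. HT-29 and GES-1 were grown in DMEM-based medium, A549/HepG2/HGC-27 in RPMI-1640, HUVEC in ECM with ECGS; all media had 10% FBS. Cells were exposed to graded compound concentrations for 72 h at 37 °C. MTT (5 mg/mL stock) was added for 4 h, formazan dissolved in DMSO, and A490 read. IC50 was obtained by nonlinear sigmoidal regression; mean ± S.E. of three experiments.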

Test [1] has as its system HGC-27. The experiment in a line: Inhibition of cell migration at human HGC-27 cells measured up to 24 hrs by microscopic based wound healing assay. The class given is functional. The conditions noted are these: dose 0.1-1 µM, time hrs <=24. The gist of the method: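 HGC-27 grown to 80–90% confluence in 6-well plates, serum-starved 12 h, scratched with 200 µL tip (~1 mm lane). Washed, then given complete medium alone or with compound (0.1, 0.5, 1 µM) or sorafenib positive control. Imaged by inverted microscope at 0, 6 and 24 h; relative scratch closure quantified; mean ± SD, three independent experiments.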

Test [2] relates to HGC-27. Nature of the test: Antimigratory activity against human HGC-27 cells assessed as relative closure of scratches at 0.5 uM measured after 6 hrs by scratch wound healing assay relative to control. The class given is functional. The gist of the method: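 HGC-27 monolayers at 80–90% confluence were serum-starved 12 h, then scratched to give 1 mm lanes. After a PBS wash, cells received complete medium with or without compound (0.1, 0.5, 1 μM). Wounds were imaged at 0, 6 and 24 h. Relative scratch closure was quantified against untreated control; mean ± SD of three experiments.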

Test [3] relates to HGC-27. The experiment in a line: Antimigratory activity against human HGC-27 cells assessed as reduction in cell migration measured after 24 hrs by crystal violet staining microscopy based transwell migration assay. The class given is functional. The conditions noted are these: dose 0.1-1 µM.
Test [4] deals with HGC-27. Nature of the test: Antimigratory activity against human HGC-27 cells assessed as number of migration cells at 0.1 uM measured after 24 hrs by transwell migration assay (reference value: 320). The class given is functional.
The test system of test [5] is HGC-27. The experiment in a line: Antiinvasive activity against human HGC-27 cells assessed as reduction in cell invasion measured after 24 hrs by transwell invasion assay. The class given is functional, cell-based. Put shortly:
(§1)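 Transwell inserts (12 μm pore) were precoated with Matrigel. HGC-27 cells at 5 × 10⁵ cells/mL were placed in the upper well in serum-free medium with compound (0.1, 0.5, 1 μM). The lower chamber held RPMI-1640 with 10% FBS. After 24 h at 37 °C, invaded cells were methanol-fixed and stained with 0.1% crystal violet. Cells were counted in three random fields; three independent experiments, mean ± SD.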

For test [6], the system named is HGC-27. Nature of the test: Antiinvasive activity against human HGC-27 cells assessed as reduction in cell invasion at 0.1 to 1 measured after 24 hrs by transwell invasion assay. The class given is functional, cell-based. Put shortly:
as §1

Test [7] has as its system HGC-27. The experiment in a line: Downregulation of MMP-9 protein expression in human HGC-27 cells incubated for 24 hrs by immunoblot analysis. The class given is functional, cell-based. Put shortly: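 HGC-27 cells (1.0 × 10⁶ per 60 mm dish) were treated 24 h with 0.1% DMSO or compound (0.1, 0.5, 1 μM). Cells were lysed in RIPA with PMSF and phosphatase inhibitor, and protein measured by BCA. Lysates were run on 8–12% SDS-PAGE, transferred to nitrocellulose and probed with primary antibodies overnight at 4 °C, then HRP secondary. Bands were detected by ECL and densitometry; at least triplicate.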

Test [8] relates to HGC-27. The experiment in a line: Induction of apoptosis in human HGC-27 cells assessed as total apoptotic cells level at 0.1 uM incubated for 24 hrs by propidium iode and annexin V-FITC staining based flow cytometry. The class given is functional. The gist of the method:
(§2)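 HGC-27 cells (1.0 × 10⁶ per 60 mm dish) were treated 24 h with 0.1% DMSO or compound (0.1, 0.5, 1 μM). Cells were stained with Annexin V-FITC in HEPES/NaCl/CaCl₂ binding buffer (pH 7.4) for 15 min at room temperature, then with PI for 10 min. About 10 000 events were acquired by flow cytometry to give viable, early apoptotic, late apoptotic and necrotic fractions.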

Test [9] relates to HGC-27. The experiment in a line: Induction of apoptosis in human HGC-27 cells assessed as total apoptotic cells level at 0.5 uM incubated for 24 hrs by propidium iode and annexin V-FITC staining based flow cytometry. The class given is functional. The gist of the method:
as §2

For test [10], the system named is HGC-27. Nature of the test: Induction of apoptosis in human HGC-27 cells assessed as viable cells level at 1 uM incubated for 24 hrs by propidium iode and annexin V-FITC staining based flow cytometry (reference value: 96.0%). The class given is functional. The gist of the method: as §2
For test [11], the system named is HGC-27. The experiment in a line: Induction of apoptosis in human HGC-27 cells assessed as viable cells level at 0.5 uM incubated for 24 hrs by propidium iode and annexin V-FITC staining based flow cytometry (reference value: 96.0%). The class given is functional. Put shortly: as §2
In test [12] the test system is HGC-27. Nature of the test: Induction of apoptosis in human HGC-27 cells assessed as early apoptotic cells level at 0.1 uM incubated for 24 hrs by propidium iode and annexin V-FITC staining based flow cytometry (reference value: 1.48%). The class given is functional. Put shortly: as §2
The subject of test [13] is HGC-27. The experiment in a line: Induction of apoptosis in human HGC-27 cells assessed as early apoptotic cells level at 0.5 uM incubated for 24 hrs by propidium iode and annexin V-FITC staining based flow cytometry (reference value: 1.48%). The class given is functional. The gist of the method:
as §2

The test system of test [14] is HGC-27. Nature of the test: Induction of apoptosis in human HGC-27 cells assessed as late apoptotic cells level at 1 uM incubated for 24 hrs by propidium iode and annexin V-FITC staining based flow cytometry (reference value: 0.86). The class given is functional. The gist of the method:
as §2

Test [15] relates to HGC-27. Nature of the test: Induction of apoptosis in human HGC-27 cells assessed as late apoptotic cells level at 0.1 uM incubated for 24 hrs by propidium iode and annexin V-FITC staining based flow cytometry (reference value: 0.86%). The class given is functional. The gist of the method: as §2
The subject of test [16] is HGC-27. Nature of the test: Induction of apoptosis in human HGC-27 cells assessed as necrotic cells level at 0.1 uM incubated for 24 hrs by propidium iode and annexin V-FITC staining based flow cytometry (reference value: 1.64%). The class given is functional. Put shortly:
as §2

Test [17] concerns HGC-27. Nature of the test: Induction of apoptosis in human HGC-27 cells assessed as necrotic cells level at 0.5 uM incubated for 24 hrs by propidium iode and annexin V-FITC staining based flow cytometry (reference value: 1.64%). The class given is functional. The gist of the method:
as §2

The next test deals with HUVEC. The experiment in a line: Antiangiogenic activity against HUVEC cells assessed as reduction in VEGF-induced tube length at 1 to 10 uM incubated for 12 hrs by matrigel-based assay. The conditions noted are these: Homo sapiens, dose 1-10 µM. The class given is functional, cell-based. The gist of the method:
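HUVECs at 4 × 10⁵ cells/mL seeded on Matrigel that had been polymerized 1 h at 37 °C. Cells were stimulated with 20 ng/mL VEGF and treated with compound (1, 2.5, 5 and 10 μM) or 0.1% DMSO vehicle for 12 h at 37 °C. Tubes were imaged by inverted microscopy. Tube length, surface area and branch points were quantified as pixel area.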

In test [18] the target is Vascular endothelial growth factor receptor 2 (Homo sapiens, UniProt P35968). Nature of the test: Inhibition of VEGFR2-mediated angiogenesis in HUVEC cells assessed as reduction of phosphorylation of VEGFR-2 after 24 hrs by Westernblot analysis relative to control. The conditions noted are these: dose 1-10 µM. The class given is cell-based. The gist of the method:
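HUVECs seeded at 1.0×10^6 cells/dish in ECM with 1% ECGS, 10% FBS; treated 24 h with test compound (1, 5, 10 µM), 0.1% DMSO vehicle or 10 µM sorafenib. Lysed in RIPA with PMSF and phosphatase inhibitor; 8–12% SDS-PAGE, nitrocellulose, milk block, CST primaries overnight 4 °C, HRP secondaries, ECL; p-VEGFR-2 (Tyr1175) densitometry; at least triplicate.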

pIC50: −log10 of the molar value. Activity calls are given as the source filed them. The rule behind the calls is not given here.

Vascular endothelial growth factor receptor 2, sequence (P35968 whole entry): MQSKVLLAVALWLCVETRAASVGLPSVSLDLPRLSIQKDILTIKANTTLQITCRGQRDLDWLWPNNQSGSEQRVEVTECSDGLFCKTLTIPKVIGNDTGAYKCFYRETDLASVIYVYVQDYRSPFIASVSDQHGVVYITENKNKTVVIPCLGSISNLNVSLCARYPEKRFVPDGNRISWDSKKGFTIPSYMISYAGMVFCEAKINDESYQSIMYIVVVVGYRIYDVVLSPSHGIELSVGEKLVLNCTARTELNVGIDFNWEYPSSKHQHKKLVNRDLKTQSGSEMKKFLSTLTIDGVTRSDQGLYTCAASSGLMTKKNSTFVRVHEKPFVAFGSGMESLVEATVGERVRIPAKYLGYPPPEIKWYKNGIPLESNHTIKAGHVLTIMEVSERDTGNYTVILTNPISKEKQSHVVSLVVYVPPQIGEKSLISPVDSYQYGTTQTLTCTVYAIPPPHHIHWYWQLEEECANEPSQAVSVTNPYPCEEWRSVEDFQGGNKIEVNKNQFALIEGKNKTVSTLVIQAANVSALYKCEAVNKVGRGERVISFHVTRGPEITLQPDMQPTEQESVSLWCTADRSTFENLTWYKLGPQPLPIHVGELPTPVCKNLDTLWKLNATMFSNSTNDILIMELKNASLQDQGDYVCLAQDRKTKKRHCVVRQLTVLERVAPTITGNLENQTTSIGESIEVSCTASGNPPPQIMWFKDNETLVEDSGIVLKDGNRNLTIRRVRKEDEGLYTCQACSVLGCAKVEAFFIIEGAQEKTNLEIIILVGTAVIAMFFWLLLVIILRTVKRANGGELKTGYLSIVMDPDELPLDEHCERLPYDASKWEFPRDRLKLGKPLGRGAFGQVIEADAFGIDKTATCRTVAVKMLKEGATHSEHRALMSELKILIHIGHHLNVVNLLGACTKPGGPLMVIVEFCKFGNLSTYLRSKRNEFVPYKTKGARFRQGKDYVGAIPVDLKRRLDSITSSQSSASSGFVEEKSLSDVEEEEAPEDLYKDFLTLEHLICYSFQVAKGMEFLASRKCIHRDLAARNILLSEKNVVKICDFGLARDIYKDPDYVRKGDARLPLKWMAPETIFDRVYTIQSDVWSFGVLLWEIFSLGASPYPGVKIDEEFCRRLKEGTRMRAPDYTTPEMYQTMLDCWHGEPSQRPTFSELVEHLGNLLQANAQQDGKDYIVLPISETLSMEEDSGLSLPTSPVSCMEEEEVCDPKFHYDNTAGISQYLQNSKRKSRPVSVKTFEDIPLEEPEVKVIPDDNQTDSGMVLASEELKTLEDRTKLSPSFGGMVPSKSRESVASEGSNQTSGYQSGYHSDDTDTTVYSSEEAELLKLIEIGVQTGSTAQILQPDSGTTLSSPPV

`CC(=O)Nc1n[nH]c2cc(-c3cnn(CC(=O)Nc4ccc(C)c(C(F)(F)F)c4)c3)ccc12`: the negative logarithm of the IC50 (pIC50) in the test with HT-29 is 5.53. Further, the inhibition result (in the test on HGC-27 [1]; in the test on HGC-27 [3]; in the test with HGC-27 [5]; in the test on HGC-27 [6]; in the test on HGC-27 [7]; in test [18]) was “Dose-Dependent Effect” each time. In the test with HGC-27 [2], the inhibition at 0.5 µM stood at 9.5%. The Activity with HGC-27 [4] was determined as 212; in the test on HGC-27 [8], 7.42%; in the test with HGC-27 [9], 19.55%; in the test on HGC-27 [10] it was 61.6%; in the test with HGC-27 [11], 69.7%; with HGC-27 [12], 4.75%. Further, the Activity worked out at 8.35% in the test with HGC-27 [13]; 17% in the test with HGC-27 [14]; 2.67% in the test on HGC-27 [15]; 2.12% in the test with HGC-27 [16]; 10.8% in the test with HGC-27 [17]. For the same compound, the outcome in the test on HUVEC was Active.
